Results published in ChEMBL document CHEMBL1157686, “Synthesis, stereoelectronic characterization and antiparasitic activity of new 1-benzenesulfonyl-2-methyl-1,2,3,4-tetrahydroquinolines” (Bioorg Med Chem, 2010).

Assays:
Plasmodium falciparum = assay: Antiplasmodial activity against chloroquine and pyrimethamine-resistant Plasmodium falciparum K1 infected in rat L6 cells; assay type: functional, organism-based
Outline: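 P. falciparum K1 (chloroquine- and pyrimethamine-resistant) tested in vitro following an earlier-published method. Compounds were run in duplicate over 0.2–300 μM. Values are the mean of four determinations (two per experiment, two independent experiments).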

L6 = assay: Cytotoxicity against rat L6 cells; assay type: cell-based
Outline: (§1)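 Protocol follows an earlier published method. Compounds were tested in duplicate over 0.2–300 μM.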

[1] = Selectivity index, ratio of IC50 for rat L6 cells to IC50 for Trypanosoma cruzi infected in rat L6 cells; assay type: toxicity, cell-based; details: read-out: Ratio IC50
Outline: (§2)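 SI = IC50 in rat L6 cells / IC50 against the parasite (T. cruzi or P. falciparum K1). Both IC50s came from duplicate in vitro runs over 0.2–300 μM following an earlier-published method, each averaged from four determinations across two independent experiments.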

[2] = Selectivity index, ratio of IC50 for rat L6 cells to IC50 for chloroquine and pyrimethamine-resistant Plasmodium falciparum K1 infected in rat L6 cells; assay type: toxicity, cell-based; details: read-out: Ratio IC50; outline: as §2
[3] = Ratio of compound IC50 to podophyllotoxin IC50 for rat L6 cells; assay type: cell-based; details: read-out: Ratio IC50
[4] = test system: Trypanosoma brucei rhodesiense; assay: Antitrypanosomal activity against Trypanosoma brucei rhodesiense infected in rat L6 cells; assay type: functional, organism-based; outline: as §1
Trypanosoma cruzi [5] = assay: Antitrypanosomal activity against Trypanosoma cruzi infected in rat L6 cells; assay type: functional, organism-based; outline: as §1
Leishmania donovani = assay: Antileishmanial activity against Leishmania donovani infected in rat L6 cells; assay type: functional, organism-based; outline: as §1
Trypanosoma cruzi [6] = assay: Ratio of compound IC50 to benznidazole IC50 for Trypanosoma cruzi infected in rat L6 cells; assay type: functional

Row | Structure (SMILES) | IC50 (Plasmodium falciparum) [µM] | IC50 (L6) [µM] | selectivity ratio [1] | selectivity ratio [2] | selectivity ratio [3] | IC50 [4] [µM] | IC50 (Trypanosoma cruzi [5]) [µM] | IC50 (Leishmania donovani) [µM] | Ratio IC50 (Trypanosoma cruzi [6])
1 | CC1CCc2ccccc2N1S(=O)(=O)c1cccc([N+](=O)[O-])c1 (stereo unspecified) | 10.3 | 187 | 5.85 | 18.1 | 590 | 33.1 | 31.9 | 24.9 | 
2 | CC1CCc2ccccc2N1 (stereo unspecified) | > 34 | 249 | 1.32 | < 7.32 |  | 87.2 | 189 | > 611 | 
3 | CC1CCc2ccccc2N1S(=O)(=O)c1ccccc1 (stereo unspecified) | 13.2 | 70 | 3.29 | 5.28 | 590 | 52.9 | 21.3 | 174 | 
4 | CC(=O)Nc1ccc(S(=O)(=O)N2c3ccccc3CCC2C)cc1 (stereo unspecified) | > 14.5 | 52 | 2.42 | < 3.58 | 590 | 49.8 | 21.4 | 50.7 | 
5 | Cc1ccc(S(=O)(=O)N2c3ccccc3CCC2C)cc1 (stereo unspecified) | 11 | 4.9 | 0.29 | 0.44 | 590 | 44 | 16.6 | 22.5 | 
6 | CC1CCc2ccccc2N1S(=O)(=O)c1ccc(F)cc1 (stereo unspecified) | 12.1 | 67.6 | 0.3 | 5.58 | 590 | 125 | 224 | 167 | 
7 | CC1CCc2ccccc2N1S(=O)(=O)c1ccc(Cl)cc1 (stereo unspecified) | 8.43 | 20.5 | 1.28 | 2.43 | 590 | 43.5 | 16 | 18.9 | 
8 | CC1CCc2ccccc2N1S(=O)(=O)c1ccc(Br)cc1 (stereo unspecified) | 6.65 | 7.36 | 0.53 | 1.1 | 590 | 40.1 | 13.8 | 21.4 | 
9 | CC1CCc2ccccc2N1S(=O)(=O)c1ccc(N)cc1 (stereo unspecified) | > 16.6 | 35.3 | 1.78 | < 2.13 | 590 | 37.2 | 19.7 | 55.8 | 
10 | CC1CCc2ccccc2N1S(=O)(=O)c1ccc([N+](=O)[O-])cc1 (stereo unspecified) | 8.31 | 248 | 21.7 | 30 | 590 | 153 | 11.4 | > 271 | 7
11 | COc1ccc(S(=O)(=O)N2c3ccccc3CCC2C)cc1 (stereo unspecified) | 11.8 | 5.99 | 0.37 | 0.5 | 590 | 43.9 | 15.9 | 26.7 | 
12 | O=C(Cn1ccnc1[N+](=O)[O-])NCc1ccccc1 [BENZNIDAZOLE] |  |  |  |  |  |  | 1.54 |  | 
13 | Nc1nc(N)nc(Nc2ccc([As]3SCC(CO)S3)cc2)n1 (stereo unspecified) [MELARSOPROL] |  |  |  |  |  | 0.008 |  |  | 
14 | CCCCCCCCCCCCCCCCOP(=O)([O-])OCC[N+](C)(C)C [MILTEFOSINE] |  |  |  |  |  |  |  | 0.25 | 
